Series [1] addresses T1, HSP90 (Plasmodium falciparum 3D7) (UniProt Q8IL32).
T1 sequence (whole entry): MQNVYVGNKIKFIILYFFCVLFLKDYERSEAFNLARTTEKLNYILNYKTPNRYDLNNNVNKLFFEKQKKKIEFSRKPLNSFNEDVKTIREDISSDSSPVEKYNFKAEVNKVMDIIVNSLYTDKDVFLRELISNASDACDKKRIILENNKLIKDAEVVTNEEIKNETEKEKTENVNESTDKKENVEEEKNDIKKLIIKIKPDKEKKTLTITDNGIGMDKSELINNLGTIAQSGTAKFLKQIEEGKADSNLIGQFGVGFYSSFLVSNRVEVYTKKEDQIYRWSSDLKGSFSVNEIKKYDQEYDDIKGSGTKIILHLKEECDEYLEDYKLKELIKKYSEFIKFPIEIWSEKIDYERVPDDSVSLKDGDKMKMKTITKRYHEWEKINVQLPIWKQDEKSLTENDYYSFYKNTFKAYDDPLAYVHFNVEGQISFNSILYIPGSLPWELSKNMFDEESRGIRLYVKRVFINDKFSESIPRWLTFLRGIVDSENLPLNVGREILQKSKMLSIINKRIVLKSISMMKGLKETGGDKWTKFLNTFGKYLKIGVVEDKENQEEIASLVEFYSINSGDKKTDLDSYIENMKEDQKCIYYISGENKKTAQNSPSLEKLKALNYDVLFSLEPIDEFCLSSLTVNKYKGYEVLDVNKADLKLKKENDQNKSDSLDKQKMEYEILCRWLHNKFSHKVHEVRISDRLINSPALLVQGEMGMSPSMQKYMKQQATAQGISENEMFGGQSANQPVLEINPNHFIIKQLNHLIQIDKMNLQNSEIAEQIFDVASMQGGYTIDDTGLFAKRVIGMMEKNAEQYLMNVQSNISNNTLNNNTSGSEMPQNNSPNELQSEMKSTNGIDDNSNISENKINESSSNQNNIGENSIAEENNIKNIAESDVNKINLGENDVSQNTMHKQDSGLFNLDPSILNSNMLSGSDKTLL
The series can be described thus: Binding affinity to Plasmodium falciparum HSP90 nucleotide binding domain at 0.5 mM by SYPRO orange dye based DSF analysis. The method, boiled down:
(§1)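 Recombinant P. falciparum Hsp90 or GRP94 nucleotide-binding domain (0.05–0.2 mg/mL, optimized per protein) in 25 mM HEPES pH 7.5, 250 mM NaCl. Compound final concentration was 0.5 mM, with SYPRO Orange at 1:1000. Samples were heated from 18 to 90 °C at 1 °C/min. Tm was taken as the Boltzmann-fit inflection point. ΔTm = Tm with ligand minus Tm without, and shifts beyond ±1 °C were counted significant.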
On the technique in general: In DSF a fluorescence change marks the thermal transition of the protein.

Series [2] relates to Plasmodium falciparum. The series can be described thus: Binding affinity to Plasmodium falciparum GRP94 nucleotide binding domain at 0.5 mM by SYPRO orange dye based DSF analysis. The method, boiled down: as §1
A short description of series [3]: Selectivity index, ratio of CC50 for human HepG2A16 cells to IC50 for GFP-fused Plasmodium berghei sporozoites infected in human HepG2A16 cells. Format: toxicity, cell-based. Conditions: read-out: Ratio CC50/IC50. An outline of the steps:
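HepG2-A16 cells were grown at 3 × 10^4 per well on collagen and infected with GFP P. berghei sporozoites (5 × 10^3 to 1 × 10^4 per well) from A. stephensi salivary glands. Compounds were added at infection, from 10 µg/mL top plus seven serial dilutions, and refreshed at 3 h and then every 24 h. After 40 h at 37 °C, EEFs were methanol-fixed, anti-Hsp70 immunolabelled and counted by high-content imaging. SI = HepG2 CC50 / liver-stage IC50.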

For series [4], the system named is Plasmodium falciparum. The series can be described thus: Antiplasmodial activity against Plasmodium falciparum FCR-3 sporozoites infected in human primary hepatocytes treated simultaneously with infection by DAPI staining based HCS analysis. In kind it is functional, organism-based, FCR-3/Gambia.
Series [5] has as its target T1, HSP90 (Plasmodium falciparum 3D7). Description: Binding affinity to Plasmodium falciparum HSP90 nucleotide binding domain by SPR analysis. The method, boiled down:
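Purified PfHsp90 and PfGRP94 nucleotide-binding domains were amine-coupled to a CM5 chip (3000 and 7000 RU, respectively), with a blank reference surface. Seven compound concentrations (0.4 nM–1 mM) were injected in triplicate at 30 µL/min, 25 °C, in random order. Running buffer: 10 mM HEPES pH 7.4, 150 mM NaCl, 0.005% P20, 1% DMSO, 2 mM MgCl2. Kd came from double-referenced sensorgrams.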

Series [6] can be described thus: Genotoxicity in Salmonella typhimurium TA1535 harboring pSK1002 assessed as survival at 1 mg/ml in absence of Sprague-Dawley rat liver S9 fraction after by SOS/umu assay relative to control. Conditions: salmonella enterica subsp. enterica serovar typhimurium, read-out: Survival. In kind it is toxicity, organism-based.
Series [7] can be described thus: Genotoxicity in Salmonella typhimurium TA1535 harboring pSK1002 assessed as umu gene induction at 1 mg/ml in absence of Sprague-Dawley rat liver S9 fraction after by SOS/umu assay relative to control. In kind it is toxicity, organism-based. As to conditions: salmonella enterica subsp. enterica serovar typhimurium, read-out: FC.
Series [8] in a line: Drug encapsulation in liposomes assessed as encapsulation efficiency in citrate/phosphate buffered measured after ultracentrifugation by UV/Vis spectroscopy relative to untreated control. In kind it is physicochemical. As to conditions: artificial membrane. An outline of the steps:
(§2)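 Compound loaded into DSPC:cholesterol:DSPE-PEG2000-Mal:DOPE-Rho (84.5:10:5:0.5) liposomes using a citrate (pH 4.0)/PBS pH gradient. Drug measured by UV/vis after SDS disruption at each step: citrate liposomes, after buffer exchange to PBS (chloroquine added to preformed liposomes here), and after ultracentrifugation. Encapsulation efficiency = % of drug that is encapsulated out of total drug in the sample.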

Series [9] is described as follows: Drug encapsulation in liposomes assessed as encapsulation efficiency in citrate/phosphate buffered measured after buffer exchange with PBS by UV/Vis spectroscopy relative to untreated control. Conditions: artificial membrane. Format: physicochemical. The method, boiled down: as §2
Series [10] relates to Plasmodium falciparum. The series can be described thus: Antiplasmodial activity against Plasmodium falciparum 3D7 late stage forms infected in human non-washed human RBC containing full drug dosages by [3H]-hypoxanthine incorporation assay. As to conditions: 3D7, Erythrocyte. Format: functional, organism-based.
For series [11], the system named is Plasmodium falciparum. The series can be described thus: Antiplasmodial activity against chloroquine-sensitive Plasmodium falciparum 3D7 ring forms infected in human RBC using compound encapsulated in to immunoliposome targeted to GPA incubated for 15 mins followed by compound removal and further incubation for 48 hrs by [3H]-hypoxanthine incorporation assay. Format: functional, organism-based. Conditions: 3D7, Erythrocyte.

Series [12] concerns Plasmodium falciparum. The series can be described thus: Antiplasmodial activity against Plasmodium falciparum 3D7 ring stage forms infected in human non-washed human RBC containing full drug dosages by [3H]-hypoxanthine incorporation assay. Format: functional, organism-based. Conditions: 3D7, Erythrocyte.
Series [13] in a line: Drug internalization in liposomes assessed as zeta potential at 500 uM in presence of pH 4 citrate buffer solution (reference value: -2.73 mV). Conditions: artificial membrane, pH 4, 500 µM. In kind it is physicochemical. The method, boiled down: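 Zeta potential of liposomes loaded with compound (500 µM drug per 10 mM lipid), measured in the pH 4.0 citrate hydration buffer and again after buffer exchange to PBS pH 7.4; drug-free liposomes of the same lipid composition served as reference.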

The nature of series [14]: Genotoxicity in Salmonella typhimurium TA1535 harboring pSK1002 assessed as survival at 0.0005 mg/ml in presence of Sprague-Dawley rat liver S9 fraction after by SOS/umu assay relative to control. Format: toxicity, organism-based. As to conditions: salmonella enterica subsp. enterica serovar typhimurium, read-out: Survival.
Series [15] is described as follows: Genotoxicity in Salmonella typhimurium TA1535 harboring pSK1002 assessed as umu gene induction at 0.0005 mg/ml in presence of Sprague-Dawley rat liver S9 fraction after by SOS/umu assay relative to control. Format: toxicity, organism-based. As to conditions: salmonella enterica subsp. enterica serovar typhimurium, read-out: FC.

Each structure is given as a SMILES string. Calls of active or inactive are those of the source. The rule behind the calls is not given here.

For the compound `OC(CCN1CCN(C(c2ccccc2)c2ccccc2)CC1)c1ccc(F)c2ccccc12` (configuration not stated), the outcome (in series [1]; with Plasmodium falciparum [2]; in series [5]) was inactive. Moreover, the selectivity ratio in series [3] worked out at 3.7. Besides, in the series on Plasmodium falciparum [4], the IC50 (as a rule, the concentration at which inhibition is half-maximal) is “Not Active”.

With `OC(CCN1CCN(c2ccccc2C(F)(F)F)CC1)c1ccc(F)c2ccccc12` (stereo in doubt; 55), the viability at 1 mg/ml in series [6] was 229%. In series [7], the fold induction at 1 mg/ml stood at 0.3.

In the case of `N#Cc1ccc(N2CCC(NCCC(O)c3ccc(F)c4ccccc34)CC2)c(Cl)c1` (configuration not stated), the result (in series [1]; in the series on Plasmodium falciparum [2]; in [5]) was inactive. In series [3], the selectivity ratio came to 2.3. In the series on Plasmodium falciparum [4], the IC50 result is given as “Not Active”.

`OC(CCN1CCN(c2ccccc2C(F)(F)F)CC1)c1ccc(F)cc1` (configuration not stated): the viability at 1 mg/ml in [6] came to 244%. Moreover, the fold induction at 1 mg/ml in [7] was 0.1.

For `COc1ccccc1C1=CCN(CCC(O)c2ccc(F)cc2)CC1` (configuration not stated), the viability at 1 mg/ml in series [6] amounted to 82.3%. Also, in series [7], the fold induction at 1 mg/ml was 0.3.

On to `N#Cc1ccc(N2CCC(NCCC(O)c3ccc(F)c4ccccc34)CC2)c(C(F)(F)F)c1` (stereo in doubt; 72), for which the Activity in [8] is recorded as 101.4%; in series [9], 77.2%; in series [13], 8.54 mV. The selectivity ratio in [3] was determined as 2.3. Further, the half-inhibitory concentration (IC50) entry was “Not Active” in the series with Plasmodium falciparum [4], 302 nM with Plasmodium falciparum [10], 146 nM with Plasmodium falciparum [11] and 181 nM in the series on Plasmodium falciparum [12].

`OC(CCN1CCN(C(c2ccccc2)c2ccccc2)CC1)c1ccc(F)c(F)c1` (configuration not stated): the viability at 0.0005 mg/ml in series [14] was 94.7%. Besides, the fold induction at 0.0005 mg/ml in series [15] is 1.

As for `N#Cc1ccc(N2CCC(NCCC(O)c3ccc(F)c4ccccc34)CC2)c(Br)c1` (configuration not stated), the result (in [1]; in the series with Plasmodium falciparum [2]; in series [5]) was inactive.

For the compound `COc1ccccc1N1CCN(CCC(O)c2ccc(F)c3ccccc23)CC1` (configuration not stated), the outcome (in [1]; in the series with Plasmodium falciparum [2]; in [5]) was inactive.

(Values after ChEMBL document CHEMBL4152256, “Structure-activity relationship of new antimalarial 1-aryl-3-susbtituted propanol derivatives: Synthesis, preliminary toxicity profiling, parasite life cycle stage studies, target exploration, and targeted delivery” (Eur J Med Chem, 2018).)
